Values after ≈ are worked out from the molar mass of the structure shown. Active and inactive are the calls of the source. The rule behind the calls is not given here. Where a SMILES comes first, the peptide text is derived from it. [ ]: non-standard residue; d: D form. The star is where a group is joined. Lauroyl = CCCCCCCCCCCC(=O)*; Decanoyl = CCCCCCCCCC(=O)*; Aib = CC(C)(N)C(=O)O; βAla = NCCC(=O)O
Tests used:
[1] = test system: HCT-116; test: Antiproliferative activity against human HCT-116 cells measured after 24 hrs by MTT assay; format: functional, cell-based; settings: HCT-116, 24 h
Method in brief: (§1)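 MTT read-out after 24 h; HCT-116 (7000 cells/well) or MDA-MB-231 (8000 cells/well) in DMEM with 10% FBS, 37 °C, 5% CO2, plated overnight before dosing; MTT 0.5 mg/ml final, 2 h at 37 °C; formazan dissolved in DMSO, A550; vehicle (0.5% DMSO) set as 100% growth; biological triplicates, two technical replicates.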

[2] = test system: MDA-MB-231; test: Antiproliferative activity against human MDA-MB-231 cells measured after 24 hrs by MTT assay; format: functional, cell-based; settings: MDA-MB-231, 24 h; method in brief: as §1
[3] = Hemolytic activity in sheep erythrocytes assessed as hemolysis incubated for 1 hr by microplate reader based analysis; format: toxicity, cell-based, Ovis aries, Erythrocyte
Method in brief: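 Defibrinated sheep blood washed 3× in PBS, diluted 1:500 (~8×10^7 cells/mL); 190 μL suspension plus 10 μL 20-fold compound stock in PBS + 0.5% DMSO, 1 h at 37 °C; centrifuged, supernatant OD450; 0.1% Triton X-100 positive control; three independent experiments.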

[4] = Toxicity in zebra fish AB embryo assessed as mortality at 10 uM incubated for 48 hrs relative to control; design: species or system Danio rerio; settings: zebrafish, read-out: Activity
[5] = Toxicity in zebra fish AB embryo assessed as mortality incubated for 48 hrs; design: species or system Danio rerio; settings: zebrafish
[6] = Toxicity in human SK-MEL-5 cells assessed as calcium influx-mediated cell rupture at 16 uM measured upto 120 secs by fluorescence based analysis; settings: sk-mel-5, 2 min, time < 120 sec
[7] = test system: Staphylococcus aureus; test: Antimicrobial activity against Staphylococcus aureus ATCC 25923 measured after 16 hrs by CLSI protocol based method; format: functional
[8] = test system: Staphylococcus aureus; test: Antimicrobial activity against methicillin resistant Staphylococcus aureus ATCC BAA41 measured after 16 hrs by CLSI protocol based method; format: functional
[9] = test system: Staphylococcus aureus; test: Antimicrobial activity against multidrug resistant Staphylococcus aureus ATCC BAA-44 measured after 16 hrs by CLSI protocol based method; format: functional
[10] = test system: [Candida] auris; test: Antimicrobial activity against Candida auris CDCB11903 measured after 16 hrs by CLSI protocol based method; format: functional; settings: Candidozyma auris
[11] = test system: OVCAR-8; test: Antiproliferative activity against human OVCAR-8 cells measured after 24 hrs by MTT assay; format: functional; settings: read-out: LC50 (the source's name)
[12] = test system: SK-MEL-5; test: Induction of mitochondrial membrane potential in human SK-MEL-5 cells assessed as reduction in accumulation of dye at 1 uM measured after 30 mins by […] staining based confocal microscopy analysis; format: functional, cell-based
Method in brief: (§2)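 SK-Mel-5 on poly-L-lysine-coated coverslips, 24 h; 30 min at 37 °C with 2 μM MitoOrange, 0.1% Hoechst 33342 and 1 μM compound, 0.1% DMSO or 50 μM FCCP; washed in warm PBS with CaCl2/MgCl2; confocal imaging, 20x objective, transmitted light plus MitoOrange CMTMRos and Hoechst channels.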

[13] = test system: SK-MEL-5; test: Induction of apoptosis in human SK-MEL-5 cells assessed as membrane blebbing at 1 uM measured after 30 mins by confocal microscopy based analysis; format: functional, cell-based; method in brief: as §2
[14] = test system: SK-MEL-5; test: Induction of apoptosis in human SK-MEL-5 cells assessed as early apoptosis at 1 to 4 uM measured after 3 hrs by Annexin V-FITC/propidium iodide staining based flow cytometric analysis; format: functional, cell-based; settings: dose 1-4 µM
Method in brief: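 SK-Mel-5 (1 × 10^6 cells per T25) grown 24 h, then treated 3 h in medium at 1 or 4 μM; 0.5% DMSO vehicle, 5 μM camptothecin control; trypsinised, washed, stained with FITC-annexin V and propidium iodide 15 min at RT in the dark, analysed by flow cytometry within 1 h.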

[15] = test system: SK-MEL-5; test: Induction of calcium influx in human SK-MEL-5 cells assessed as increase in fluorescence at 1 to 4 uM measured upto 120 secs by fluorescence based assay; format: functional, cell-based; settings: dose 1-4 µM, time <= 120.0 sec
[16] = Toxicity in zebra fish AB embryo assessed as mortality at 50 uM incubated for 48 hrs relative to control; design: species or system Danio rerio; settings: zebrafish, read-out: Activity

| Compound | IC50 [1] [µM] | IC50 [2] [µM] | IC50 at 1 h [3] [µM] | MIC [7] [mg/L] | MIC [8] [mg/L] | MIC [9] [mg/L] | MIC [10] [mg/L] | also measured |
| --- | --- | --- | --- | --- | --- | --- | --- | --- |
| CCCCCCCCCCCC(=O)NC(C)(C)C(=O)N1CCC[C@H]1C(=O)NC(C)(C)C(=O)NC(C)(C)C(=O)N1CCC[C@H]1C(=O)NC(C)(C)C(=O)NC(C)(C)C(=O)N1CCC[C@H]1C(=O)N[C@@H](C)C(=O)NC(C)(C)C(=O)NCCC(=O)N[C@@H](C)C(=O)NC(C)(C)C(=O)NC(C)(C)C(=O)NCCC(=O)NC(C)(C)C(=O)NC(C)(C)C(=O)NC(C)(C)C(=O)N[C@@H](C)C(=O)NCCC(=O)O [listing 1 of 2 here] | 1.2 | 1.5 | 1.5 | – | – | – | – | mortality at 48 h, 10 µM [4]: 100%; EC50 at 48 h [5]: 5 µM; Activity [6]: Toxic |
| CCCCCCCCCCCC(=O)NC(C)(C)C(=O)N1CCC[C@H]1C(=O)NC(C)(C)C(=O)NC(C)(C)C(=O)N1CCC[C@H]1C(=O)NC(C)(C)C(=O)NC(C)(C)C(=O)N1CCC[C@H]1C(=O)N[C@@H](C)C(=O)NC(C)(C)C(=O)NCCC(=O)N[C@@H](C)C(=O)NC(C)(C)C(=O)NC(C)(C)C(=O)NCCC(=O)NC(C)(C)C(=O)NC(C)(C)C(=O)NC(C)(C)C(=O)N[C@@H](C)C(=O)NCCC(=O)O [listing 2 of 2 here] | – | – | – | 4 (≈ 2.16 µM) | 4 (≈ 2.16 µM) | 4 (≈ 2.16 µM) | 4 (≈ 2.16 µM) | CC50 [11]: > 16 µM |
| COc1cccc2c1[C@H](OC)[C@]13O[C@@]1(C2=O)[C@H](O)[C@H](C)[C@@](O)(C(=O)[C@@H]1O[C@H]1C)[C@@H]3O | 1.3 | 0.6 | – | – | – | – | – | – |
| CCCCCCCCCCCC(=O)NC(C)(C)C(=O)N1CCC[C@@H]1C(=O)NC(C)(C)C(=O)NC(C)(C)C(=O)N1CCC[C@@H]1C(=O)NC(C)(C)C(=O)NC(C)(C)C(=O)N1CCC[C@H]1C(=O)N[C@@H](C)C(=O)NC(C)(C)C(=O)NCCC(=O)N[C@@H](C)C(=O)NC(C)(C)C(=O)NC(C)(C)C(=O)NCCC(=O)NC(C)(C)C(=O)NC(C)(C)C(=O)NC(C)(C)C(=O)N[C@@H](C)C(=O)NCCC(=O)O | – | – | – | – | – | – | – | Activity [12]: Active; Activity [13]: inactive; Activity [14]: Active |
| C[C@H](CCC(=O)O)C[C@H](C)C[C@H](C)C(=O)/C=C(\O)[C@H](C)C[C@H](C)C/C=C/[C@@H](C)[C@@H](O)[C@@H](C)[C@@H](O)C[C@@H]1CC[C@@](C)([C@H]2CC[C@@](C)([C@@H](C)O)O2)O1 | – | – | – | – | – | – | – | Activity [15]: Active |
| CCCCCCCCCC(=O)NC(C)(C)C(=O)N1CCC[C@H]1C(=O)NC(C)(C)C(=O)NC(C)(C)C(=O)N1CCC[C@H]1C(=O)NC(C)(C)C(=O)NC(C)(C)C(=O)N1CCC[C@H]1C(=O)N[C@@H](C)C(=O)NC(C)(C)C(=O)NCCC(=O)N[C@@H](C)C(=O)NC(C)(C)C(=O)NC(C)(C)C(=O)NCCC(=O)NC(C)(C)C(=O)NC(C)(C)C(=O)NC(C)(C)C(=O)N[C@@H](C)C(=O)NCCC(=O)O (Decanoyl-[Aib]P[Aib][Aib]P[Aib][Aib]PA[Aib][βAla]A[Aib][Aib][βAla][Aib][Aib][Aib]A[βAla]-OH) [listing 1 of 2 here] | 5.2 | 9.2 | 7 | – | – | – | – | mortality at 48 h, 50 µM [16]: 100%; EC50 at 48 h [5]: 30 µM |
| CCCCCCCCCC(=O)NC(C)(C)C(=O)N1CCC[C@H]1C(=O)NC(C)(C)C(=O)NC(C)(C)C(=O)N1CCC[C@H]1C(=O)NC(C)(C)C(=O)NC(C)(C)C(=O)N1CCC[C@H]1C(=O)N[C@@H](C)C(=O)NC(C)(C)C(=O)NCCC(=O)N[C@@H](C)C(=O)NC(C)(C)C(=O)NC(C)(C)C(=O)NCCC(=O)NC(C)(C)C(=O)NC(C)(C)C(=O)NC(C)(C)C(=O)N[C@@H](C)C(=O)NCCC(=O)O (Decanoyl-[Aib]P[Aib][Aib]P[Aib][Aib]PA[Aib][βAla]A[Aib][Aib][βAla][Aib][Aib][Aib]A[βAla]-OH) [listing 2 of 2 here] | – | – | – | 16 (≈ 8.76 µM) | 16 (≈ 8.76 µM) | 16 (≈ 8.76 µM) | 16 (≈ 8.76 µM) | – |
| CCCCCCCCCC(=O)NC(C)(C)C(=O)N1CCC[C@H]1C(=O)NC(C)(C)C(=O)NC(C)(C)C(=O)N1CCC[C@H]1C(=O)NC(C)(C)C(=O)NC(C)(C)C(=O)N1CCC[C@H]1C(=O)NC(C)(C)C(=O)NC(C)(C)C(=O)NCCC(=O)N[C@@H](C)C(=O)NC(C)(C)C(=O)NC(C)(C)C(=O)NCCC(=O)NC(C)(C)C(=O)NC(C)(C)C(=O)NC(C)(C)C(=O)N[C@@H](C)C(=O)NCCC(=O)O (Decanoyl-[Aib]P[Aib][Aib]P[Aib][Aib]P[Aib][Aib][βAla]A[Aib][Aib][βAla][Aib][Aib][Aib]A[βAla]-OH) [listing 1 of 2 here] | 6.1 | 8.2 | 10 | – | – | – | – | – |
| CCCCCCCCCC(=O)NC(C)(C)C(=O)N1CCC[C@H]1C(=O)NC(C)(C)C(=O)NC(C)(C)C(=O)N1CCC[C@H]1C(=O)NC(C)(C)C(=O)NC(C)(C)C(=O)N1CCC[C@H]1C(=O)NC(C)(C)C(=O)NC(C)(C)C(=O)NCCC(=O)N[C@@H](C)C(=O)NC(C)(C)C(=O)NC(C)(C)C(=O)NCCC(=O)NC(C)(C)C(=O)NC(C)(C)C(=O)NC(C)(C)C(=O)N[C@@H](C)C(=O)NCCC(=O)O (Decanoyl-[Aib]P[Aib][Aib]P[Aib][Aib]P[Aib][Aib][βAla]A[Aib][Aib][βAla][Aib][Aib][Aib]A[βAla]-OH) [listing 2 of 2 here] | – | – | – | 16 (≈ 8.69 µM) | 16 (≈ 8.69 µM) | 16 (≈ 8.69 µM) | 16 (≈ 8.69 µM) | – |
| CCCCCCCCCCCC(=O)NC(C)(C)C(=O)N1CCC[C@H]1C(=O)NC(C)(C)C(=O)NC(C)(C)C(=O)N1CCC[C@H]1C(=O)NC(C)(C)C(=O)NC(C)(C)C(=O)N1CCC[C@H]1C(=O)NC(C)(C)C(=O)NC(C)(C)C(=O)NCCC(=O)N[C@@H](C)C(=O)NC(C)(C)C(=O)NC(C)(C)C(=O)NCCC(=O)NC(C)(C)C(=O)NC(C)(C)C(=O)NC(C)(C)C(=O)N[C@@H](C)C(=O)NCCC(=O)O (Lauroyl-[Aib]P[Aib][Aib]P[Aib][Aib]P[Aib][Aib][βAla]A[Aib][Aib][βAla][Aib][Aib][Aib]A[βAla]-OH) [listing 1 of 2 here] | 9.5 | 11.1 | 2 | – | – | – | – | – |
| CCCCCCCCCCCC(=O)NC(C)(C)C(=O)N1CCC[C@H]1C(=O)NC(C)(C)C(=O)NC(C)(C)C(=O)N1CCC[C@H]1C(=O)NC(C)(C)C(=O)NC(C)(C)C(=O)N1CCC[C@H]1C(=O)NC(C)(C)C(=O)NC(C)(C)C(=O)NCCC(=O)N[C@@H](C)C(=O)NC(C)(C)C(=O)NC(C)(C)C(=O)NCCC(=O)NC(C)(C)C(=O)NC(C)(C)C(=O)NC(C)(C)C(=O)N[C@@H](C)C(=O)NCCC(=O)O (Lauroyl-[Aib]P[Aib][Aib]P[Aib][Aib]P[Aib][Aib][βAla]A[Aib][Aib][βAla][Aib][Aib][Aib]A[βAla]-OH) [listing 2 of 2 here] | – | – | – | 4 (≈ 2.14 µM) | 8 (≈ 4.28 µM) | 8 (≈ 4.28 µM) | 16 (≈ 8.56 µM) | – |
| CC[C@H](C)C[C@H](C)CCCCCCCCC(=O)N[C@H]1C[C@@H](O)[C@@H](NCCN)NC(=O)[C@@H]2[C@@H](O)CCN2C(=O)[C@H]([C@H](O)CCN)NC(=O)[C@H]([C@H](O)[C@@H](O)c2ccc(O)cc2)NC(=O)[C@@H]2C[C@@H](O)CN2C(=O)[C@H]([C@@H](C)O)NC1=O [CASPOFUNGIN] | – | – | – | – | – | – | 2 (≈ 1.83 µM) | – |
| NC[C@H]1O[C@H](O[C@H]2[C@H](O)[C@@H](O[C@H]3O[C@H](CO)[C@@H](O)[C@H](N)[C@H]3O)[C@H](N)C[C@@H]2N)[C@H](O)[C@@H](O)[C@@H]1O [KANAMYCIN] | – | – | – | 1 (≈ 2.06 µM) | – | – | – | – |

— ChEMBL document CHEMBL5321263, “Metabolomics-Guided Discovery, Isolation, Structure Elucidation, and Bioactivity of Myropeptins C-E from Myrothecium inundatum” (J Nat Prod, 2023)
